The source of these data is the RNAGym collection of RNA variant scans (doi:10.1002/anie.201605470).

First the molecules themselves.
B1: Osa-1-4 twister ribozyme (parent)
chain: CCGCCUAACACUGCCAAUGCCGGUCCCAAGCCCGGAUAAAAGUGGAGGGGGCGG

In this data set the parent is B1. Put plainly: self-cleavage, relative activity (ratio to wild type); higher = more cleavage; co-transcriptional. The method, boiled down: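 For each read, cleavage status was taken from whether upstream sequence was present. The reads came from an Oryza sativa twister ribozyme of 54 nucleotides, whose DNA template was synthesised with 97 % wild-type base and 1 % of each other base at the 48 positions downstream of the cleavage site. The template was transcribed in vitro at 37 °C for 2 h with co-transcriptional self-cleavage, and the RNA was reverse-transcribed using a template-switching oligonucleotide, PCR-amplified and deep-sequenced. Relative activity is the fraction cleaved normalised to wild type.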
As to CCGCCUAACACUGCCAAUGCCGGUCCCAAGGCUGGAUAAAAGUGGAGGGGGCGG, the self-cleavage is 0.06. In the case of CCGCCUAACACUGCCAAUGCCGGUCCCAAGGCGGGAUAAAAGUGGAGGGGGCGG it was 0.03; in that of CCGCCUAACACUGCCAAUGCCGGUCCCAAGGCAGGAUAAAAGUGGAGGGGGCGG, 0.04. In the case of CCGCCUAACACUGCCAAUGCCGGUCCCAAGACCGGAUAAAAGUGGAGGGUGCGG it was 0.04; in that of CCGCCUAACACUGCCAAUGCCGGUCCCAAGACCGGAUAAAAGUGGAGGGAGCGG, 0.04.

CCGCCUAACACUGCCAAUGCCGGUCCCAAGACCGGAUAAAAGUGGAGGGCGCGG: the self-cleavage turned out to be 0.04. In the case of CCGCCUAACACUGCCAAUGCCGGUCCCAAGACCGGAUAAAAGGGGAGGGGGCGG it was 0.04; in that of CCGCCUAACACUGCCAAUGCCGGUCCCAAGACCGGAUAAAAGCGGAGGGGGCGG, 0.03.

In the case of CCGCCUAACACUGCCAAUGCCGGUCCCAAGACCGGAUAAAAGAGGAGGGGGCGG, the self-cleavage worked out at 0.03. CCGCCUAACACUGCCAAUGCCCGUCCCAAGGCCGGAUAAAAGUGGAGGGGGCGG: the self-cleavage was found to be 0.04.

With CCGCCUAACACUGCCAAUGCCAGUCCCAAGGCCGGAUAAAAGUGGAGGGGGCGG, the self-cleavage is 0.11. Consider CCGCCUAACACUGCCAAUGCCUGUCCCAAGGCCGGAUAAAAGUGGAGGGGGCGG, for which the self-cleavage was 0.05. In the case of CCGCCUAACACUGCCAAUGCCGGGCCCAAGACCGGAUAAAAGUGGAGGGGGCGG it was 0.01. In the case of CCGCCUAACACUGCCAAUGCCGGCCCCAAGACCGGAUAAAAGUGGAGGGGGCGG it was 0.02; in that of CCGCCUAACACUGCCAAUGCCGGACCCAAGACCGGAUAAAAGUGGAGGGGGCGG, 0.02; in that of CCGCCUAACACUGCCAAAGCCGGUCCCAAGACCGGAUAAAAGUGGAGGGGGCGG, 0.04.

As to CCGCCUAACACUGCCAACGCCGGUCCCAAGACCGGAUAAAAGUGGAGGGGGCGG, the self-cleavage was determined as 0.04. For the variant CCGCCUAACACUGCCAAGGCCGGUCCCAAGACCGGAUAAAAGUGGAGGGGGCGG, the self-cleavage is 0.05. Consider CCGCCUAACACUGCCAAUGCCGGUCCCAAGACCGGAUAAAAGUGGAGGGGGCGU, for which the self-cleavage turned out to be 0.05. In the case of CCGCCUAACACUGCCAAUGCCGGUCCCAAGACCGGAUAAAAGUGGAGGGGGCGC it was 0.04; in that of CCGCCUAACACUGCCAAUGCCGGUCCCAAGACCGGAUAAAAGUGGAGGGGGCGA, 0.04.

As to CCGCCUAACACUGCCAAUGCCGGUCCCAAGGCCGGAUAAAAGUGGAGGUGGCGG, the self-cleavage was 0.03. In the case of CCGCCUAACACUGCCAAUGCCGGUCCCAAGGCCGGAUAAAAGUGGAGGCGGCGG it was 0.03.

On to CCGCCUAACACUGCCAAUGCCGGUCCCAAGGCCGGAUAAAAGUGGAGGAGGCGG, for which the self-cleavage came out at 0.05.

Turning to CCGCCUAACACUGCCAAUGCCGGUCCCAAGACCGGACAAAAGUGGAGGGGGCGG, the self-cleavage was 0.04. In the case of CCGCCUAACACUGCCAAUGCCGGUCCCAAGACCGGAGAAAAGUGGAGGGGGCGG it was 0.05; in that of CCGCCUAACACUGCCAAUGCCGGUCCCAAGACCGGAAAAAAGUGGAGGGGGCGG, 0.03; in that of CCGCCUAAUACUGCCAAUGCCGGUCCCAAGGCCGGAUAAAAGUGGAGGGGGCGG, 0.06. In the case of CCGCCUAAGACUGCCAAUGCCGGUCCCAAGGCCGGAUAAAAGUGGAGGGGGCGG it was 0.23. Turning to CCGCCUAAAACUGCCAAUGCCGGUCCCAAGGCCGGAUAAAAGUGGAGGGGGCGG, the self-cleavage was determined as 0.03. For the variant CCGCCUAACACUGCCAAUGCCGGUCCCAAGGCCGGAUAAAAGUGGAGGGUGCGG, the self-cleavage was determined as 0.06. Turning to CCGCCUAACACUGCCAAUGCCGGUCCCAAGGCCGGAUAAAAGUGGAGGGCGCGG, the self-cleavage amounted to 0.07.

Turning to CCGCCUAACACUGCCAAUGCCGGUCCCAAGGCCGGAUAAAAGUGGAGGGAGCGG, the self-cleavage came out at 0.11. In the case of CCGCCUAACACUGCCAAUGCCGGUCCCAAGGCCAGAUAAAAGUGGAGGGGGCGG it was 0.11. In the case of CCGCCUAACACUGCCAAUGCCGGUCCCAAGGCCUGAUAAAAGUGGAGGGGGCGG it was 0.08; in that of CCGCCUAACACUGCCAAUGCCGGUCCCAAGGCCCGAUAAAAGUGGAGGGGGCGG, 0.1.

For the variant CCGCCUAACACUGCCAAUGCCGGUCCCAAGGCCGGAUAAAAGUGCAGGGGGCGG, the self-cleavage was 0.03. In the case of CCGCCUAACACUGCCAAUGCCGGUCCCAAGGCCGGAUAAAAGUGUAGGGGGCGG it was 0.03; in that of CCGCCUAACACUGCCAAUGCCGGUCCCAAGGCCGGAUAAAAGUGAAGGGGGCGG, 0.04. In the case of CCGCCUAACACUGCCAAUGCCGGUCCCAAGGCCGGAUAAAAGUGGAAGGGGCGG it was 0.04; in that of CCGCCUAACACUGCCAAUGCCGGUCCCAAGGCCGGAUAAAAGUGGACGGGGCGG, 0.03; in that of CCGCCUAACACUGCCAAUGCCGGUCCCAAGGCCGGAUAAAAGUGGAUGGGGCGG, 0.04. For the variant CCGCCUAACACUGCCAAUGCCGGUCCCAAGGCCGGAUAAAAGUGGAGGGGGCCG, the self-cleavage came to 0.04. In the case of CCGCCUAACACUGCCAAUGCCGGUCCCAAGGCCGGAUAAAAGUGGAGGGGGCUG it was 0.07. In the case of CCGCCUAACACUGCCAAUGCCGGUCCCAAGGCCGGAUAAAAGUGGAGGGGGCAG, the self-cleavage stood at 0.08. In the case of CCGCCUAACACUGCCAAUUCCGGUCCCAAGGCCGGAUAAAAGUGGAGGGGGCGG it was 0.05; in that of CCGCCUAACACUGCCAAUACCGGUCCCAAGGCCGGAUAAAAGUGGAGGGGGCGG, 0.08. In the case of CCGCCUAACACUGCCAAUCCCGGUCCCAAGGCCGGAUAAAAGUGGAGGGGGCGG it was 0.02.
